High-throughput results (PubChem BioAssay)
Sampled rows, rich in hits. Any-hit rate of the full collection: about 5.9%.
Pf Dd2 growth – inhibitors of Plasmodium falciparum Dd2 growth | activity change, % at 10 µM | P. falciparum Dd2 growth, SYBR Green, 72 h; active compounds read low | hit rate 2.3% among 94,000; in the data active = activity change below about -80%; inconclusive = no clear call, values can overlap the other calls
T cruzi growth-1 – T. cruzi proliferation inhibition; T. cruzi beta-gal in NIH3T3, GalScreen luminescence, 90 h; inhibition, % at 8.34 µM; hit rate 5.9% among 77,000; AID 624255;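 active = mean inhibition above about 93%, with at least 55% of replicates each passing it, limit read from the data, passing the limit was not always enough; inconclusive = only one of those two conditions holds; inactive = neither condition holds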
KDM4C inh – blocks human GASC-1 (KDM4C) demethylase activity; GST-KDM4C 2-372, H3K9me3 peptide, LANCE TR-FRET; inhibition, % at 12.5 µM; hit rate 0.15% among 96,000; AID 720574;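 active = mean replicate inhibition above about 25%, with at least 55% of replicates also reaching it, limit read from the data, passing the limit was not always enough; inconclusive = only one of those two conditions met; inactive = neither condition met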
Target sequence (Q9H3R0 2-372 limits assumed): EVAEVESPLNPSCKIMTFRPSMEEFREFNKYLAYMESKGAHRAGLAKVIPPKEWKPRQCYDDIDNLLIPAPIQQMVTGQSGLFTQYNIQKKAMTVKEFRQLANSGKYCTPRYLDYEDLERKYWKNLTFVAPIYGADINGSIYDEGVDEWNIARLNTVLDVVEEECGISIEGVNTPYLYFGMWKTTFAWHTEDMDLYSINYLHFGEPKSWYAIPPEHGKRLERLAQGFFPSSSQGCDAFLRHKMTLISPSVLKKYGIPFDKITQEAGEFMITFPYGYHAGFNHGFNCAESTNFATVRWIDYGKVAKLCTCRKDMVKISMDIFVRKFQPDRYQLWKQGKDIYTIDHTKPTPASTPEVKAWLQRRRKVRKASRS
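Test system – GST-tagged GASC-1 (JMJD2C) catalytic fragment, aa 2-372 · Medium – HEPES buffer, pH 7.5, plus ascorbate · Reagent – H3K9me3 peptide with Fe(II)/2OG · Compound – one test concentration per compound · Timing – 30 min reaction, 60 min detection, RT · Technique – TR-FRET with Eu antibody and ULight streptavidin, EDTA stop · Read-out basis – inhibition from TR-FRET ratio decrease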
IDH1 R132H inh – blocks human IDH1 R132H reductase activity. diaphorase/resazurin fluorescence, 60 min. inhibition, % at 10 µM. hit rate 0.18% among 70,000. AID 624101; in the data active = inhibition above about 34%; inconclusive = no clear call, values can overlap the other calls; inactive = below about 11%;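 also: 0% = DMSO and 100% = no enzyme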
T cruzi growth-2 – inhibitors of T. cruzi proliferation | shares compounds with T cruzi growth-1 | T. cruzi beta-gal in NIH3T3, GalScreen luminescence, 90 h | inhibition, % at 8.35 µM | hit rate 72% among 5,600 | AID 651739;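 active = mean replicate inhibition above about 95% and at least 55% of replicates individually reaching it, limit read from the data; inconclusive = only one of the two criteria is met; inactive = neither criterion is met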
T cruzi growth-3 – Trypanosoma cruzi proliferation inhibition; shares compounds with T cruzi growth-1; T. cruzi beta-gal in NIH3T3, GalScreen luminescence, 90 h; inhibition, % at 2.09 µM; hit rate 21% among 5,600; AID 651740;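 active = mean inhibition above about 95%, with at least 55% of replicates also reaching it, limit read from the data; inconclusive = meets just one of the two conditions; inactive = meets neither condition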;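 also: plate controls were neutral control median for no effect and positive control median for full effect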
3T3 cytotox – NIH/3T3 (mouse) viability loss; shares compounds with T cruzi growth-1; NIH/3T3 viability, CellTiter-Glo ATP luminescence, 90 h; cytotoxicity (signal decrease), % at 8.35 µM; hit rate 14% among 5,600; AID 651742;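 active = mean signal decrease across replicates above about 35% based on untreated-well scatter, with enough replicates individually passing, limit read from the data; inconclusive = no rule stated though some were filed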;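 also: 0% = median of neutral control wells and 100% = median of positive control wells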
3T3 cytotox 2 – NIH/3T3 (mouse) viability loss. shares compounds with T cruzi growth-1. NIH/3T3 viability, CellTiter-Glo ATP luminescence, 90 h. inhibition, % at 24.9 µM. hit rate 56% among 5,600. AID 651744;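 active = mean loss of cell viability signal at or above a set limit, and enough replicates individually reaching it; inconclusive = meets only the mean limit or only the replicate share; inactive = meets neither condition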;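 also: 0% = median of neutral control wells and 100% = median of positive control wells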
Starred values were filed as active, the others as inactive; u = inconclusive; x = not tested or not shown.

SMILES | Pf Dd2 growth | T cruzi growth-1 | KDM4C inh | IDH1 R132H inh | T cruzi growth-2 | T cruzi growth-3 | 3T3 cytotox | 3T3 cytotox 2
C[C@@H]1CCCCO[C@@H](CN(C)Cc2ccc3c(c2)OCO3)[C@@H](C)CN([C@H](C)CO)C(=O)c2cc(NC(=O)Nc3ccccc3)ccc2O1 | 18 | u | -1 | x | 112* | 79 | 20 | 18
C[C@@H]1CN([C@H](C)CO)C(=O)c2cc(NS(=O)(=O)c3ccccc3)ccc2O[C@@H]1CN(C)Cc1ccc(Oc2ccccc2)cc1 | 18 | 47 | -2 | 0 | x | x | x | x
CCCC#Cc1ccc2c(c1)O[C@@H](CN(C)C(=O)CC1CC1)[C@H](C)CN([C@@H](C)CO)S2(=O)=O | -53 | u | -2 | 0 | 106* | 56 | 10 | 49*
COc1ccc(NC(=O)N2CCCCN3[C@H](C2)[C@H](c2ccc(C4=CCCCC4)cc2)[C@@H]3CO)cc1 | 4 | 110* | 0 | x | 114* | 42 | 7 | 94*
C[C@H]1CCCCO[C@H](CN(C)Cc2ccc3c(c2)OCO3)[C@@H](C)CN([C@@H](C)CO)C(=O)c2cc(NC(=O)Nc3cccc4ccccc34)ccc2O1 | -76 | 64 | -3 | 2 | x | x | x | x
COc1ccc(-c2ccc([C@@H]3[C@H]4CN(Cc5ccccc5)CC(=O)N4[C@H]3CO)cc2)cc1 | -48 | x | -1 | x | x | x | x | x
CO[C@@H](CN(C)S(=O)(=O)c1ccc(Cl)cc1)[C@@H](C)CN(Cc1ccccc1Cl)[C@H](C)CO | -52 | u | 3 | -1 | 101* | -13 | 13 | 99*
C[C@@H]1CN([C@H](C)CO)C(=O)c2cccc(NS(=O)(=O)c3cn(C)cn3)c2O[C@@H]1CN(C)C(=O)Nc1ccc(C(F)(F)F)cc1 | -9 | -84 | 7 | 3 | x | x | x | x
COc1ccccc1C#Cc1ccc([C@H]2[C@@H](CO)N3CCCCN(C(=O)C4CC4)C[C@@H]23)cc1 | -59 | 110* | x | x | 104* | 65 | 57* | 47*
CC(C)(O)C#Cc1ccc([C@H]2[C@@H](CO)N3CCCCN(C(=O)c4cccc(F)c4)C[C@@H]23)cc1 | 19 | 103* | 1 | x | 105* | 46 | 15 | -30
C[C@@H]1CN([C@@H](C)CO)C(=O)c2cc(C#CCc3ccccc3)cnc2O[C@H]1CN(C)C(=O)C1CCCCC1 | -82* | 114* | 0 | x | 105* | 36 | -28 | 106*
C[C@@H]1CCCCO[C@H](CN(C)Cc2ccc(C(F)(F)F)cc2)[C@@H](C)CN([C@H](C)CO)C(=O)c2cc(NC(=O)Nc3ccc(C(F)(F)F)cc3)ccc2O1 | -66 | 99* | 1 | 1 | 105* | 112* | 0 | -1
Cc1ccc(S(=O)(=O)N(C)C[C@H]2Oc3ccc(N(C)C)cc3C(=O)N([C@@H](C)CO)C[C@@H]2C)cc1 | -28 | x | 1 | -5 | x | x | x | x
CCCC#Cc1ccc2c(c1)O[C@H](CN(C)Cc1ccncc1)[C@H](C)CN([C@H](C)CO)S2(=O)=O | -37 | 114* | -1 | 14 | 103* | 76 | 37* | u
CN(C)CCCNC(=O)C[C@@H]1CC[C@H](NC(=O)Cc2cccnc2)[C@@H](CO)O1 | 6 | 22 | 0 | 0 | x | x | x | x
C[C@@H](NC(=O)C[C@H]1CC[C@H]2[C@@H](COC[C@@H](O)CN2Cc2ccc(C(F)(F)F)cc2)O1)c1ccccc1 | 9 | u | 6 | x | 66 | 61 | 12 | 8
CC(=O)c1cccc(NC(=O)CSc2nnnn2C)c1 | x | x | x | 0 | x | x | x | x
